Measured values taken from ChEMBL document CHEMBL3997852, “Discovery of Fluorine-Containing Benzoxazinyl-oxazolidinones for the Treatment of Multidrug Resistant Tuberculosis” (ACS Med Chem Lett, 2017).
Values after ≈ are worked out from the molar mass of the structure shown.

What was measured:
[1] = tested on: Mycobacterium tuberculosis; assay: Antitubercular activity against Mycobacterium tuberculosis H37Rv after 7 days by microplate alamar blue assay; type: functional; settings: 168 h
Method in brief: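 Microplate alamar blue assay on M. tuberculosis H37Rv. The MIC is the lowest concentration that reduces fluorescence by ≥90% relative to the mean of replicate bacterium-only controls.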

Vero = assay: Cytotoxicity against African green monkey Vero cells assessed as growth inhibition after 48 hrs by MTT assay; type: ADME, cell-based; settings: Chlorocebus sabaeus
[2] = Selectivity index, ratio of IC50 for African green monkey Vero cells to MIC for Mycobacterium tuberculosis H37Rv
H9c2 = assay: Inhibition of mitochondrial protein synthesis in rat H9c2 cells after 5 days by In-Cell ELISA; settings: H9c2, 120 h
[3] = Elimination half life in CD1 mouse at 10 mg/kg, po measured over 24 hrs by HPLC/MS/MS method; type: ADME, organism-based; settings: in vivo, read-out: beta t1/2
HepG2 = assay: Cytotoxicity against human HepG2 cells after 48 hrs by MTT assay; settings: HepG2, 48 h
[4] = Metabolic stability in CD1 mouse liver microsomes assessed as compound remaining at 0.1 uM in presence of NADPH after 30 mins by LC/MS method; type: ADME, microsome; settings: read-out: Stability
Liver [5] = assay: Metabolic stability in CD1 mouse liver microsomes at 0.1 uM in absence of NADPH after 30 mins by LC/MS method; type: ADME, microsome; settings: 0.5 h
[6] = Metabolic stability in human liver microsomes assessed as compound remaining at 0.1 uM in presence of NADPH after 30 mins by LC/MS method; type: ADME, microsome; settings: read-out: Stability
Liver [7] = assay: Metabolic stability in human liver microsomes at 0.1 uM in absence of NADPH after 30 mins by LC/MS method; type: ADME, microsome; settings: 0.5 h
[8] = Cmax in Balb/c mouse at 100 mg/kg, po measured over 24 hrs by LC/TSQ quantum access mass spectrometric method; type: ADME, organism-based; design: dose 100 mg/kg, route oral; settings: in vivo
[9] = Cmax in Balb/c mouse at 10 mg/kg, iv measured over 24 hrs by LC/TSQ quantum access mass spectrometric method; type: ADME, organism-based; design: dose 10 mg/kg, route intravenous; settings: in vivo
[10] = Tmax in Balb/c mouse at 100 mg/kg, po measured over 24 hrs by LC/TSQ quantum access mass spectrometric method; type: ADME, organism-based; settings: in vivo
[11] = Tmax in Balb/c mouse at 10 mg/kg, iv measured over 24 hrs by LC/TSQ quantum access mass spectrometric method; type: ADME, organism-based; settings: in vivo
[12] = Plasma elimination half life in Balb/c mouse at 100 mg/kg, po measured over 24 hrs by LC/TSQ quantum access mass spectrometric method; type: ADME, organism-based; settings: read-out: beta t1/2 (converted)
[13] = Plasma elimination half life in Balb/c mouse at 10 mg/kg, iv measured over 24 hrs by LC/TSQ quantum access mass spectrometric method; type: ADME, organism-based; settings: read-out: beta t1/2 (converted)
[14] = AUC (0 to infinity) in Balb/c mouse at 100 mg/kg, po measured over 24 hrs by LC/TSQ quantum access mass spectrometric method; type: ADME, organism-based; design: dose 100 mg/kg, route oral, time infinity; settings: in vivo
[15] = AUC (0 to infinity) in Balb/c mouse at 10 mg/kg, iv measured over 24 hrs by LC/TSQ quantum access mass spectrometric method; type: ADME, organism-based; design: dose 10 mg/kg, time infinity, route intravenous; settings: in vivo
[16] = MRT in Balb/c mouse at 100 mg/kg, po measured over 24 hrs by LC/TSQ quantum access mass spectrometric method; type: ADME, organism-based; settings: in vivo
[17] = MRT in Balb/c mouse at 10 mg/kg, iv measured over 24 hrs by LC/TSQ quantum access mass spectrometric method; type: ADME, organism-based; settings: in vivo
[18] = Clearance in Balb/c mouse at 10 mg/kg, iv measured over 24 hrs by LC/TSQ quantum access mass spectrometric method; type: ADME, organism-based; settings: in vivo
[19] = Oral bioavailability in Balb/c mouse at 100 mg/kg measured over 24 hrs by LC/TSQ quantum access mass spectrometric method; type: ADME, organism-based; settings: in vivo

Structure (SMILES)	MIC90 [1] [µg/mL]	IC50 (Vero) [µg/mL]	selectivity ratio [2]	other results
CC(=O)NC[C@@H]1OC(=O)N2c3cc(F)c(C4=CCN(C(=O)[C@@H]5CCCN5)CC4)cc3OC[C@@H]12.Cl	7.12			
CO[C@H]1/C=C/O[C@@]2(C)Oc3c(C)c(O)c4c(O)c(c(/C=N/N5CCN(C)CC5)c(O)c4c3C2=O)NC(=O)/C(C)=C\C=C\[C@H](C)[C@H](O)[C@@H](C)[C@@H](O)[C@@H](C)[C@H](OC(C)=O)[C@@H]1C [RIFAMPIN]	0.057 (≈ 0.0693 µM)			
CC(=O)NC[C@@H]1OC(=O)N2c3ccc(C4=CCN(C(=O)CO)CC4)cc3OC[C@@H]12	0.725 (≈ 1.81 µM)	13.8 (≈ 34.3 µM)	19	
NNC(=O)c1ccncc1 [ISONIAZID]	0.037 (≈ 0.27 µM)			
O=C(NC[C@@H]1OC(=O)N2c3cc(F)c(C4=CCN(C(=O)CO)CC4)cc3OC[C@@H]12)C1CC1	1.87 (≈ 4.19 µM)	> 64	34	
O=C([C@@H](O)CO)N1CC=C(c2c(F)cc(N3C[C@H](COc4ccon4)OC3=O)cc2F)CC1 [POSIZOLID]	1.02 (≈ 2.2 µM)	> 64	62	
O=C(NC[C@@H]1OC(=O)N2c3cc(F)c(C4=CCN(CCO)CC4)cc3OC[C@@H]12)C1CCC1	1.1 (≈ 2.48 µM)	> 64	58	
O=C1O[C@@H](CNC(=O)C(F)(F)F)[C@@H]2COc3cc(C4=CCN(CCO)CC4)c(F)cc3N12	1.92 (≈ 4.17 µM)	> 64	33	
CC(=O)NC[C@@H]1OC(=O)N2c3cc(F)c(C4CCN(CCO)CC4)cc3OC[C@@H]12	14.6 (≈ 35.8 µM)			
CC(=O)NC[C@@H]1OC(=O)N2c3cc(F)c(C4=CCN(C(=O)CN)CC4)cc3OC[C@@H]12.Cl	0.732	> 64	87	
COC(=O)NC[C@@H]1OC(=O)N2c3cc(F)c(C4=CCN(C(=O)CO)CC4)cc3OC[C@@H]12	0.999 (≈ 2.29 µM)	> 64	64	
CCC(=O)N1CC=C(c2cc3c(cc2F)N2C(=O)O[C@@H](CNC(C)=O)[C@@H]2CO3)CC1	6.36 (≈ 15.2 µM)			
O=C(CO)N1CC=C(c2cc3c(cc2F)N2C(=O)O[C@@H](Cn4ccnn4)[C@@H]2CO3)CC1	10.9 (≈ 25.4 µM)			
O=C(NC[C@@H]1OC(=O)N2c3cc(F)c(C4=CCN(CCO)CC4)cc3OC[C@@H]12)C1CC1	0.473 (≈ 1.1 µM)	> 64	135	
CC(=O)NC[C@H]1CN(c2ccc(N3CCOCC3)c(F)c2)C(=O)O1 [LINEZOLID]	0.304 (≈ 0.901 µM)	> 64	197	IC50 (H9c2): 8.71 µM; half-life [3]: < 1 h
CC(=O)NC[C@@H]1OC(=O)N2c3cc(F)c(C4=CCN(C(=O)[C@@H]5CCCO5)CC4)cc3OC[C@@H]12	5.53 (≈ 12 µM)			
CC(=O)NC[C@@H]1OC(=O)N2c3cc(F)c(C4=CCN(CCO)CC4)cc3OC[C@@H]12	0.578 (≈ 1.43 µM)	> 64	111	
O=C(NC[C@@H]1OC(=O)N2c3cc(F)c(C4=CCN(C(=O)CO)CC4)cc3OC[C@@H]12)C1CCC1	1.68 (≈ 3.66 µM)	> 64	39	
O=C1O[C@@H](CNc2ccon2)[C@@H]2COc3cc(C4=CCN(CCO)CC4)c(F)cc3N12	0.98 (≈ 2.28 µM)	> 64	65	
CC(=O)NC[C@@H]1OC(=O)N2c3cc(F)c(C4=CCN(C(=O)[C@@H](O)CO)CC4)cc3OC[C@@H]12	0.483 (≈ 1.07 µM)	> 64	133	
CC(=O)NC[C@@H]1OC(=O)N2c3ccc(C4=CCN(CCO)CC4)cc3OC[C@@H]12	2.65 (≈ 6.83 µM)	26.8 (≈ 69.1 µM)	10	
O=C1O[C@@H](Cn2ccnn2)[C@@H]2COc3cc(C4=CCN(CCO)CC4)c(F)cc3N12	7.96 (≈ 19.2 µM)			
CC(=O)NC[C@@H]1OC(=O)N2c3cc(F)c(C4=CCN(C(=O)C5CCCC5)CC4)cc3OC[C@@H]12	7.94 (≈ 17.4 µM)			
COC(=O)NC[C@@H]1OC(=O)N2c3cc(F)c(C4=CCN(CCO)CC4)cc3OC[C@@H]12	2.22 (≈ 5.27 µM)	57.4 (≈ 136 µM)	26	
CC(=O)NC[C@@H]1OC(=O)N2c3cc(F)c(C4CCN(C(=O)CO)CC4)cc3OC[C@@H]12	3.81 (≈ 9.05 µM)	> 64	17	
O=C(CO)N1CC=C(c2cc3c(cc2F)N2C(=O)O[C@@H](CNC(=O)C(F)(F)F)[C@@H]2CO3)CC1	1.16 (≈ 2.45 µM)	> 64	55	
O=C(CO)N1CC=C(c2cc3c(cc2F)N2C(=O)O[C@@H](COc4ccon4)[C@@H]2CO3)CC1	> 32			
O=C(CO)N1CC=C(c2cc3c(cc2F)N2C(=O)O[C@@H](CNc4ccon4)[C@@H]2CO3)CC1	1.04 (≈ 2.35 µM)	> 64	61	
CC(=O)NC[C@@H]1OC(=O)N2c3cc(F)c(C4=CCN(C(=O)CO)CC4)cc3OC[C@@H]12	0.391 (≈ 0.932 µM)	> 64		IC50 (HepG2): > 64 µg/mL; IC50 (H9c2): 9.19 µM; remaining at 0.5 h, 0.1 µM [4]: 102%; Stability (Liver [5]): Stable; remaining at 0.5 h, 0.1 µM [6]: 103%; Stability (Liver [7]): Stable; Cmax [8]: 30000 ng/mL; Cmax [9]: 11400 ng/mL; Tmax [10]: 2 h; Tmax [11]: 1.8 min; half-life [12]: 4.22 h; half-life [13]: 8.23 h; AUC(0-inf) [14]: 122000 ng·h/mL; AUC(0-inf) [15]: 12000 ng·h/mL; MRT [16]: 4.12 h; MRT [17]: 2.54 h; clearance [18]: 13.9 mL/min/kg; bioavailability [19]: 102%
CC(=O)NC[C@@H]1OC(=O)N2c3cc(F)c(C4=CCN(C(=O)C5CC5)CC4)cc3OC[C@@H]12	6.4 (≈ 14.9 µM)			
